Experiments:
Candida albicans [1] = assay: Antifungal activity against Candida albicans ATCC 90028 assessed as metabolic activity at 80 ug/ml after 48 hrs in presence of 80 ug/ml fluconazol by XTT assay relative to control; settings: ATCC 90028, 48 h
Candida albicans [2] = assay: Synergistic antifungal activity against Candida albicans ATCC 90028 at 5 ug/ml after 48 hrs in presence of 2.5 ug/ml fluconazol by checkerboard assay relative to control; type: functional
Procedure, shortened: (§1)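 Checkerboard microdilution (M27-A3) on C. albicans ATCC 90028 in RPMI 1640: fluconazole (80-1.25 µg/mL) crossed with tetrazole (80-1.25 µg/mL final), incubated at 35°C for 48 h. Growth by OD405 at 18 and 48 h, endpoint taken as 100% inhibition. FIC index = sum of the two agents' FICs; <1 synergism, >1 antagonism.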

Candida albicans [3] = assay: Antifungal activity against Candida albicans ATCC 90028 assessed as inhibition of metabolic activity at 1.25 ug/ml after 48 hrs in presence of 5 ug/ml fluconazol by XTT assay relative to control; type: functional; settings: values are per cent of control
Procedure, shortened: (§2)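 Checkerboard against strain ATCC 90028, inoculum per M27-A3: fluconazole 80-1.25 µg/mL on one axis, tetrazole 80-1.25 µg/mL on the other. Plates at 35°C for 48 h, then XTT metabolic reduction read at 475 nm (660 nm reference). Activity is the drop in mean absorbance against untreated growth control. FICs and their summed FIC index are taken at 50% reduction in metabolic activity.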

Candida albicans [4] = assay: Antifungal activity against Candida albicans ATCC 90028 assessed as FIC at 80 ug/ml in presence of fluconazol after 48 hrs by checkerboard-based XTT assay; type: functional
Procedure, shortened: as §2

Candida albicans [5] = assay: Antifungal activity against Candida albicans ATCC 90028 assessed as inhibition of metabolic activity at 2.5 ug/ml after 48 hrs in presence of 80 ug/ml fluconazol by XTT assay relative to control; type: functional; settings: values are per cent of control
Procedure, shortened: (§3)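 C. albicans ATCC 90028 in checkerboard: fluconazole serial dilutions (80-1.25 µg/mL) crossed with tetrazole (80-1.25 µg/mL final), M27-A3 inoculum in RPMI 1640, 35°C for 48 h. Metabolic activity measured by XTT reduction, read at 475 nm (660 nm reference). Activity expressed relative to untreated growth control absorbance.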

Candida albicans [6] = assay: Synergistic antifungal activity against Candida albicans ATCC 90028 at 2.5 ug/ml after 48 hrs in presence of 40 ug/ml fluconazol by checkerboard assay relative to control; type: functional
Procedure, shortened: as §1

Candida albicans [7] = assay: Synergistic antifungal activity against Candida albicans ATCC 90028 at 5 ug/ml after 48 hrs in presence of 10 ug/ml fluconazol by checkerboard assay relative to control; type: functional
Procedure, shortened: (§4)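 Checkerboard in C. albicans ATCC 90028, inoculum prepared per CLSI M27-A3 in RPMI. Fluconazole serially diluted 80-1.25 µg/mL across the plate against the partner compound at 80-1.25 µg/mL final. Incubated 48 h at 35°C. Metabolic activity read by XTT reduction at 475 nm (660 nm reference), given as % of the untreated growth control.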

Candida albicans [8] = assay: Synergistic antifungal activity against Candida albicans ATCC 90028 at 40 ug/ml after 48 hrs in presence of 5 ug/ml fluconazol by checkerboard assay relative to control; type: functional
Procedure, shortened: as §4

Candida albicans [9] = assay: Antifungal activity against Candida albicans ATCC 90028 assessed as inhibition of metabolic activity at 10 ug/ml after 48 hrs in presence of 2.5 ug/ml fluconazol by XTT assay relative to control; type: functional; settings: values are per cent of control
Procedure, shortened: as §3

Candida albicans [10] = assay: Antifungal activity against Candida albicans ATCC 90028 assessed as metabolic activity at 10 ug/ml after 48 hrs in presence of 80 ug/ml fluconazol by XTT assay relative to control
Candida albicans [11] = assay: Antifungal activity against Candida albicans ATCC 90028 assessed as inhibition of metabolic activity at 1.25 ug/ml after 48 hrs in presence of 2.5 ug/ml fluconazol by XTT assay relative to control; type: functional; settings: values are per cent of control
Procedure, shortened: as §3

Candida albicans [12] = assay: Synergistic antifungal activity against Candida albicans ATCC 90028 at 10 ug/ml after 48 hrs in presence of 10 ug/ml fluconazol by checkerboard assay relative to control; type: functional; settings: ATCC 90028, 48 h, read-out: GI
Procedure, shortened: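 Checkerboard per M27-A3 against ATCC 90028: fluconazole at 80–1.25 µg/mL horizontally and partner compound at 80–1.25 µg/mL vertically, 100 µL yeast inoculum per well, 35°C for 48 h. After 48 h, metabolic activity was measured by XTT reduction at 475 nm (660 nm reference) relative to untreated growth control. FIC index is the sum of the FICs; <1 was defined as synergism and >1 as antagonism.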

Candida albicans [13] = assay: Antifungal activity against Candida albicans ATCC 90028 assessed as metabolic activity at 80 ug/ml after 48 hrs in presence of 1.25 ug/ml fluconazol by XTT assay relative to control
Candida albicans [14] = assay: Antifungal activity against Candida albicans ATCC 90028 assessed as metabolic activity at 20 ug/ml after 48 hrs in presence of 5 ug/ml fluconazol by XTT assay relative to control
Candida albicans [15] = assay: Fungicidal activity against Candida albicans ATCC 90028 at 16 ug/ml after 48 hrs by M27-A3 microdilution method; type: functional
Procedure, shortened: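 After 48 h at 35°C in M27-A3 microdilution plates (compound at 16 µg/mL), 50 µL aliquots from treated and solvent-control wells were diluted 10^4 in PBS and plated on drug-free Sabouraud dextrose agar, then incubated 48 h at 35°C. Reduction R = lg CFU/mL control − lg CFU/mL treated; R ≥ 3 defined as fungicidal.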

Candida albicans [16] = assay: Synergistic antifungal activity against Candida albicans ATCC 90028 at 2.5 ug/ml after 48 hrs in presence of 5 ug/ml fluconazol by checkerboard assay relative to control; type: functional
Procedure, shortened: as §1

Candida albicans [17] = assay: Antifungal activity against Candida albicans ATCC 90028 assessed as metabolic activity at 20 ug/ml after 48 hrs in presence of 20 ug/ml fluconazol by XTT assay relative to control; settings: ATCC 90028, 48 h
Candida albicans [18] = assay: Synergistic antifungal activity against Candida albicans ATCC 90028 at 10 ug/ml after 48 hrs in presence of 80 ug/ml fluconazol by checkerboard assay relative to control; type: functional
Procedure, shortened: as §4

Candida albicans [19] = assay: Synergistic antifungal activity against Candida albicans ATCC 90028 at 20 ug/ml after 48 hrs in presence of 40 ug/ml fluconazol by checkerboard assay relative to control; type: functional
Procedure, shortened: as §4

Candida albicans [20] = assay: Synergistic antifungal activity against Candida albicans ATCC 90028 at 40 ug/ml after 48 hrs in presence of 80 ug/ml fluconazol by checkerboard assay relative to control; type: functional
Procedure, shortened: as §4

Candida albicans [21] = assay: Synergistic antifungal activity against Candida albicans ATCC 90028 at 80 ug/ml after 48 hrs in presence of 5 ug/ml fluconazol by checkerboard assay relative to control; type: functional
Procedure, shortened: as §4

Row | SMILES | Metabolic activity at 80 µg/mL (Candida albicans [1]) [%] | growth inhibition (GI) (Candida albicans [2]) [%] | residual activity (Candida albicans [3]) [%] | FIC (Candida albicans [4]) | residual activity (Candida albicans [5]) [%] | growth inhibition (GI) (Candida albicans [6]) [%] | growth inhibition (GI) (Candida albicans [7]) [%] | growth inhibition (GI) (Candida albicans [8]) [%] | residual activity (Candida albicans [9]) [%] | Metabolic activity (Candida albicans [10]) [%] | residual activity (Candida albicans [11]) [%] | inhibition of growth at 10 µg/mL (Candida albicans [12]) [%] | Metabolic activity (Candida albicans [13]) [%] | Metabolic activity (Candida albicans [14]) [%] | Activity (Candida albicans [15]) [log10CFU/ml] | growth inhibition (GI) (Candida albicans [16]) [%] | Metabolic activity at 20 µg/mL (Candida albicans [17]) [%] | growth inhibition (GI) (Candida albicans [18]) [%] | growth inhibition (GI) (Candida albicans [19]) [%] | growth inhibition (GI) (Candida albicans [20]) [%] | other results
1 | ClCCCn1nnnc1-c1ccccc1Cl | 53.2 | 99.14 | 100 | >5 | 80.42 | 99.32 | 99.66 | 98.95 | 79.69 | 80.34 | 71.55 | 99.7 | 2.6 | 99.55 | 0.18 | 98.94 | 67.8 | 99.43 | 99.34 | 99.54 | growth inhibition (GI) (Candida albicans [21]): 99.27%
2 | CCOC(=O)CCn1nnc(-c2ccccc2)n1 | 40 | 99.77 | 100 | >5 | 72.63 | 99.46 | 99.57 | 98.93 | 71.14 | 77.26 | 75.73 | 99.4 | 41.98 | 100 | 0.33 | 99.08 | 57.3 | 99.49 | 99.29 | 99.58 | growth inhibition (GI) (Candida albicans [21]): 99.18%
3 | Cc1ccc(-c2nnn(CCCN3CCOCC3)n2)cc1 | 73.4 | 98.9 | 100 | >1.25 | 84.01 | 98.91 | 98.8 | 98.83 | 100 | 89.3 | 100 | 99 | 100 | 100 | 0.56 | 98.33 | 61.7 | 99.21 | 98.99 | 99.59 | growth inhibition (GI) (Candida albicans [21]): 97.8%

Source: ChEMBL document CHEMBL4145471, “New 1,5 and 2,5-disubstituted tetrazoles-dependent activity towards surface barrier of Candida albicans” (Eur J Med Chem, 2018)
